Compound activity (PubChem)
Only some compounds are listed: those with a hit (about 3.7% of all), similar ones and a draw of the others.
SR-BI DiI inh: inhibitors of SR-BI mediated HDL lipid uptake, primary screen, ldlA[mSR-BI] cells, fluorescence, single point; Scavenger receptor class B member 1 (Mus musculus), Q61009; ldlA[mSR-BI] CHO cells, DiI-HDL uptake fluorescence, 3 h; inhibition, % at 12.5 µM; actives 0.96% (n = 320,000);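 active = mean replicate inhibition of at least 70% and a set share of replicates each scoring 70 or more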;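 note: 0% = median of neutral control wells and 100% = median of positive control wells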
SR-BI DiI-HDL act: activators of SR-BI mediated DiI-HDL uptake, primary screen, ldlA[mSR-BI] CHO cells, DiI fluorescence. 3 h; 100 = double the neutral-control signal. activation, % at 12.5 µM. actives 0.096% (n = 320,000). AID 504775, 2011;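 active = mean replicate activation of at least 60% and every replicate at or above 60%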;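 note: 0% = median plate neutral-control signal and 100% = twice that signal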
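Test system: SR-BI-overexpressing, LDLR-lacking CHO cells; Also added: labelled HDL, 10 µg/mL; Measured by: bottom-read cell fluorescence after medium removal, ex 550/em 595 nm; Timing: 3 h uptake period with compound, 37 °C; Buffer or medium: F12, 0.5% BSA, 25 mM HEPES; Doses: single compound concentration, delivered by pin transfer.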
GAA850 FXN act: FXN promoter activators, primary screen, cell-based, luciferase luminescence, HEK293 lucGAA850. HEK293 lucGAA850 FXN promoter luciferase reporter, 24 h; percent of 10 µM SAHA response. activation, % at 6 µM. actives 0.56% (n = 360,000);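 active = activation above the average of all compounds screened plus 3 SD, cutoff fixed separately per campaign, cut at about 7.5% in these data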;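 note: 0% = DMSO wells and 100% = 10 µM SAHA wells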
JMJD2C inh: inhibitors of GASC-1 histone demethylase, primary screen, biochemical, fluorescence, DELFIA europium. Lysine-specific demethylase 4C (Homo sapiens), Q9H3R0. GST-JMJD2C(1-420) H3K9me3 demethylation. inhibition, % at 2.35 µM. actives 0.069% (n = 330,000). AID 2099, 2009;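 active = more than half of a compound's replicate wells show inhibition beyond 50%, single wells judged on their own value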;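 note: signal counts dimethyl H3K9 product captured on neutravidin plate; 0% = median of DMSO wells and 100% = 0.3 times that DMSO median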
Target sequence (Q9H3R0 1-420 limits assumed): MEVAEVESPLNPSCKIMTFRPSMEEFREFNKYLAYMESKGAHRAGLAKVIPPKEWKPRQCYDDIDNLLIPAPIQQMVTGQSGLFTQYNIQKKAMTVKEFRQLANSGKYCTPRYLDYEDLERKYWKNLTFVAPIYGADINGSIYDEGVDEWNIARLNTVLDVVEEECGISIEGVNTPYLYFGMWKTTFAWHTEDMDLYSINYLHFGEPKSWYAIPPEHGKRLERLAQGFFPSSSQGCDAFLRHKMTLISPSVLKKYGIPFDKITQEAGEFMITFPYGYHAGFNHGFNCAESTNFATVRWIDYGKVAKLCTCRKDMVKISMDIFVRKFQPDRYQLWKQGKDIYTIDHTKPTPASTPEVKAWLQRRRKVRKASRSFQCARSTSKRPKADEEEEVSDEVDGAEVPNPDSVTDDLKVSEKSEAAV
AHR act: AHR activators, primary screen, cell-based, luminescence, luciferase reporter, human. AHR-responsive luciferase reporter cells. Aryl hydrocarbon receptor (Homo sapiens), P35869. actives 2.5% (n = 320,000). activation, % at 5 µM. AID 2796, 2010; in the data active = activation above about 47%;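 note: 0% = vehicle wells and 100% = reference agonist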
* marks the source's active call; other numbers are inactive results; . = no result shown.

SMILES	SR-BI DiI inh	SR-BI DiI-HDL act	GAA850 FXN act	JMJD2C inh	AHR act
O=C(N/N=C/c1cccc([N+](=O)[O-])c1O)c1cccs1	98.4*	-98.4	0.4	-0.7	37.8
O=C(N/C(=C\c1cccc([N+](=O)[O-])c1)C(=O)N1CCOCC1)c1ccc([N+](=O)[O-])cc1	8.6	-8.6	2.2	1.5	-1.6
O=C(O)c1cnn(-c2nc(-c3cccc(F)c3)cs2)c1C(F)(F)F	0.4	-0.4	0.7	-9.1	10.5
O=C(NCCN1CCOCC1)c1cccn2c(=O)c3c4c(sc3nc12)CCCC4	.	.	.	-0.7	53.9*
Cc1ccc(S(=O)(=O)N(C)CC(=O)NNC(=O)CCC(=O)c2ccc(F)cc2)cc1	-2.3	2.3	-1.8	5.1	1.3
CCc1ccc(OCC(=O)NC(=S)Nc2ccc(C(C)=O)cc2)c(Br)c1	8.2	-8.2	0.3	3.9	75.9*
COc1ccccc1N=NC1C(=O)N(C(N)=S)N=C1C (stereo not drawn)	1.8	-1.8	-0.8	3.6	64.2*
COc1ccc(/C=N/NC(=O)c2ccccc2OC)cc1COc1ccc(C)cc1	54.6	-54.6	2.8	13.2	47.4*
O=C(OCn1nnc2ccccc2c1=O)c1cccc(S(=O)(=O)N2CCOCC2)c1	11.7	-11.7	1.0	6.8	-1.6
C/C(=N/NC(=O)c1cc(-c2cccc([N+](=O)[O-])c2)n[nH]1)c1ccc(Cl)cc1	-6.2	6.2	1.8	-2.7	4.1
COc1ccc(CCC(=O)NCc2cn3ccccc3n2)cc1	.	.	-0.5	-4.8	3.2
CN1CCN(S(=O)(=O)c2cccc(C(=O)N(Cc3ccccc3)c3ccccc3)c2)CC1	-12.5	12.5	-0.7	-14.0	-0.3
COc1ccc([N+](=O)[O-])cc1NC(=O)C(C)N1CCN(C(=O)c2ccco2)CC1 (stereo not drawn)	71.9*	-71.9	0.4	0.5	-1.1
O=C(NN=Cc1c[nH]c2ccccc12)NN=Cc1c[nH]c2ccccc12	.	.	2.2	.	.
CCCCn1nc(NC(=O)c2cccs2)c2cc3cc(OC)ccc3nc21	82.0*	-82.0	-3.2	-17.0	50.0*
CCOc1cccc(/C=N/NC(=O)c2cc(C3CC3)[nH]n2)c1O	38.5	-38.5	-4.5	4.7	53.5*
CCN(CC)c1ccc2cc(-c3nc(-c4cc5ccccc5oc4=O)cs3)c(=O)oc2c1	-11.9	11.9	4.1	.	.
O=C(Nc1cccc(-c2cnc3ccccc3n2)c1)c1ccccc1	13.9	-13.9	6.0	-6.9	9.5
COc1ccc(NC(=O)c2[nH]c(C)c(C(C)=O)c2C)cc1Cl	74.8*	-74.8	0.6	5.3	40.3
COCCN(CCOC)C(=O)COC(=O)c1cc([N+](=O)[O-])ccc1Cl	9.8	-9.8	-0.1	2.6	1.5
COC(=O)C1OC(OC2CC[C@]3(C)C(CC[C@@]4(C)[C@@H]3CC=C3[C@@H]5CC(C)(C)CC[C@]5(C(=O)OC5OC(CO)C(O)C(O)C5O)CC[C@]34C)C2(C)C)C(O)C(O)C1O[C@H]1OCC(O)C(O)C1O (stereo partly drawn)	-119.0	119.1*	-1.1	6.9	-1.5
COc1ccc([N+](=O)[O-])cc1NC(=O)C(C)N(C)Cc1ccc(Br)cc1 (stereo not drawn)	74.9*	-74.9	-0.7	-6.5	0.1
Cc1ccccc1OCC(=O)N=Nc1c(O)n(C)c2ccccc12	.	.	1.2	5.3	36.0
COc1ccc(-c2cc(=O)c3cc(OC)c(OC)cc3[nH]2)cc1	37.3	-37.3	2.1	-0.5	62.3*
Cc1ccc(-c2cc(-c3ccccc3[N+](=O)[O-])[nH]n2)c(O)c1	7.3	-7.3	1.6	-11.1	59.6*
SMILES	SR-BI DiI inh	SR-BI DiI-HDL act	GAA850 FXN act	JMJD2C inh	AHR act
CN(CCC#N)C(=O)COC(=O)[C@H](Cc1ccccc1)N1C(=O)c2ccccc2C1=O	-30.2	30.2	0.5	11.4	53.6*
Nc1ccccc1C#Cc1ccccc1	-11.5	11.5	3.5	-22.2	21.1
Cc1ccc(C23OCCN2CCn2nc4ccccc4c23)cc1 (stereo not drawn)	1.0	-1.0	2.2	10.4	2.9
Cc1nn(-c2ccccc2)nc1C(=O)Nc1ccc2[nH]ncc2c1	-2.0	2.0	3.5	8.6	52.4*
O=C(N/N=C/c1ccc2ccccc2c1)c1ccc(COc2ccc3c(c2)CCC3)o1	55.4	-55.4	1.8	-2.3	47.2*
O=C(Nc1ccc(Cl)cn1)c1cccc2c(Br)cccc12	-19.5	19.5	-1.3	-13.8	74.1*
CN(C)c1ccc(C=c2c3cc([N+](=O)[O-])ccc3n3c2cc(-c2ccccc2)[n+]3C)cc1	84.1*	-84.1	-6.4	.	.
Cc1cc(C(=O)N/N=C/c2cc(Br)ccc2OC(=O)c2ccc(Br)cc2)n[nH]1	.	.	.	3.2	50.3*
CCN1C(=O)[C@H]2[C@@H](c3ccc(C)cc3)N3C(=O)N(c4cccc(Cl)c4)C(=O)[C@@]3(Cc3ccccc3)[C@H]2C1=O	-2.8	2.8	-2.4	2.7	1.2
COc1cccc(OC)c1-c1nn2c(-c3cc(-c4ccccc4)n[nH]3)nnc2s1	5.8	-5.8	0.1	-0.5	94.0*
COc1ccc(S(=O)(=O)N2CCN(C(=O)CNC(=O)c3ccc4c(c3)OCO4)CC2)cc1	12.3	-12.3	1.0	-0.6	3.7
CSC(=S)N/N=C/c1ccc(N(C)C)cc1	-33.4	33.4	2.5	-1.6	51.1*
Cc1ccc2nc(NC(=S)NC(=O)c3ccc(OC(C)C)cc3)sc2c1	.	.	1.4	10.0	-1.8
Cc1ccc(C)c(N2CCN(C(=O)c3ccc(CS(=O)Cc4cccc(Cl)c4)o3)CC2)c1 (stereo not drawn)	-8.1	8.1	1.3	-8.7	-0.4
COc1cccc(/C=N/NC(=O)c2ccc(COc3ccc(Cl)cc3Cl)o2)c1	52.5	-52.5	-2.2	4.8	53.1*
O=C(Nc1nc2c(s1)CCCC2)c1cc(-c2ccccc2)nc2ccccc12	38.9	-38.9	3.1	6.1	6.0
CC(=O)Nc1ccc(NC(=O)C(C)OC(=O)C2CCN(S(=O)(=O)c3ccc4c(c3)OCCO4)CC2)cc1 (stereo not drawn)	60.5	-60.5	0.1	2.0	-0.4
COc1ccccc1/C=C(\NC(=O)c1ccc(OC)c(OC)c1)C(=O)Nc1cc([N+](=O)[O-])ccc1C	19.7	-19.7	-1.8	5.3	8.7
CCOC(=O)c1nnsc1Nc1ccc(C)c(C)c1	-3.9	3.9	1.9	-15.7	-1.9
COc1cccc(NC(=O)c2cc(=O)c3ccccc3o2)c1	27.4	.	2.6	11.5	3.0
COc1ccccc1NC(=S)N(Cc1ccco1)Cc1cc2cc(C)cc(C)c2[nH]c1=O	34.8	-34.8	-2.3	-0.8	71.7*
